ChEMBL document CHEMBL2010705, “Design and synthesis of 4-alkynyl pyrazoles as inhibitors of PDE4: a practical access via Pd/C-Cu catalysis” (Bioorg Med Chem Lett, 2012)
Activity calls are given as the source filed them. The rule behind the calls is not given here.

Tests used:
[1] = molecular target: 3',5'-cyclic-AMP phosphodiesterase 4B (Homo sapiens) (UniProt Q07343); assay: Inhibition of PDE4B expressed in Sf9 cells using cAMP as substrate at 30 uM preincubated for 15 mins prior substrate addition measured after 1 hr by luminescence-based spectrophotometry
Summary of the method: (§1)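 10 ng PDE4B enzyme (isolated from Sf9 cells) was preincubated 15 min with compound or DMSO vehicle, then incubated 1 h with 5 µM cAMP using a PDElight HTS cAMP phosphodiesterase kit. The reaction was stopped, then developed with detection reagent for 10 min in the dark. Luminescence (RLU) was read, and % inhibition was calculated as (RLU vehicle − RLU inhibitor)/RLU vehicle × 100.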

[2] = molecular target: 3',5'-cyclic-AMP phosphodiesterase 4B (Homo sapiens) (UniProt Q07343); assay: Inhibition of PDE4B expressed in Sf9 cells using cAMP as substrate preincubated for 15 mins prior substrate addition measured after 1 hr by luminescence-based spectrophotometry; summary of the method: as §1
[3] = molecular target: 3',5'-cyclic-AMP phosphodiesterase 4D (Homo sapiens) (UniProt Q08499); assay: Inhibition of PDE4D2 using cAMP as substrate at 30 uM preincubated for 15 mins prior substrate addition measured after 1 hr by luminescence-based spectrophotometry
[4] = Ratio of inhibition of PDE4B over inhibition of PDE4D2

Sequence of 3',5'-cyclic-AMP phosphodiesterase 4D (Homo sapiens) (Q08499 whole entry): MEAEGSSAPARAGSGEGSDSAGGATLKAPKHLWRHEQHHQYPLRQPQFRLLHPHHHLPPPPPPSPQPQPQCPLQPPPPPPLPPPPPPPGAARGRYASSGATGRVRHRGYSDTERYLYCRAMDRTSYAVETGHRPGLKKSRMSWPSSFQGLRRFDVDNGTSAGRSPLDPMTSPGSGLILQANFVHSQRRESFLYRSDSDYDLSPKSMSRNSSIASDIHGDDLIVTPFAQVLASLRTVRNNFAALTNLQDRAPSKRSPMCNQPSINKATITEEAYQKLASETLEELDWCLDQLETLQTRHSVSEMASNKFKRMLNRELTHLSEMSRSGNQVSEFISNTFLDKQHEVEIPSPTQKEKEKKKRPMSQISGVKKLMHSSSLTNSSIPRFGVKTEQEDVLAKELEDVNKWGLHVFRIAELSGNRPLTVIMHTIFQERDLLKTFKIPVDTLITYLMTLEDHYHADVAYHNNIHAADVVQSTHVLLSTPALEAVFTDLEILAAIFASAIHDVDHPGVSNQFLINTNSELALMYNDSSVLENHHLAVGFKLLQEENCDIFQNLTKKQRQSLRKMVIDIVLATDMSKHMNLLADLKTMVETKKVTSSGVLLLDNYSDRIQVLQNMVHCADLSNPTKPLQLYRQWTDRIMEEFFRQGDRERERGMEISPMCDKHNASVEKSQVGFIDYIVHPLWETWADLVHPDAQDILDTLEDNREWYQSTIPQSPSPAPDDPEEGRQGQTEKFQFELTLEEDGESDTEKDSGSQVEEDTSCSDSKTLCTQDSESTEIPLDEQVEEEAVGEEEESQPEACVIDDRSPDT
Sequence of 3',5'-cyclic-AMP phosphodiesterase 4B (Homo sapiens) (Q07343 whole entry): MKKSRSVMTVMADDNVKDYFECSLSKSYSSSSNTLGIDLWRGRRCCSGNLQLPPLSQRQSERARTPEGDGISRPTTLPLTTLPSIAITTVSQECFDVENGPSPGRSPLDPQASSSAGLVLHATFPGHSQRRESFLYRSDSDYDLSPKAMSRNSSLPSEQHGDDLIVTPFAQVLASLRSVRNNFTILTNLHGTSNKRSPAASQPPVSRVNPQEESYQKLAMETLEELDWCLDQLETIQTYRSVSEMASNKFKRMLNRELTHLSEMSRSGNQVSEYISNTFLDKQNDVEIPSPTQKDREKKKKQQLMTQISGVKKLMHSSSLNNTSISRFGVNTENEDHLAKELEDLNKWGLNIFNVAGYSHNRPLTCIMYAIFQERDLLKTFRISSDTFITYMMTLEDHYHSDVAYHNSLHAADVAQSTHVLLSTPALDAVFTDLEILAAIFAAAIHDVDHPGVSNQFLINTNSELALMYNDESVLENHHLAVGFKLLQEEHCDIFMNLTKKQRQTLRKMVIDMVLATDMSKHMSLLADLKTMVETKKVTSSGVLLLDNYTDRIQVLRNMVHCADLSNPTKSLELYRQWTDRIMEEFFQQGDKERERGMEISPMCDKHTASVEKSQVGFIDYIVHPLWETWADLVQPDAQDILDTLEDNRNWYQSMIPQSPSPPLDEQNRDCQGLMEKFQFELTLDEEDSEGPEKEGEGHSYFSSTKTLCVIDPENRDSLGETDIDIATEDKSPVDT

Structure (SMILES) | inhibition [1] [%] | inhibition [2] | inhibition [3] [%] | Ratio [4]
CCOC(=O)c1n[nH]c(-c2cccc(Cl)c2)c1C#CCCO | 65.1 | – | – | –
CCOC(=O)c1n[nH]c(-c2cccc(Cl)c2)c1C#CCCCC#N | 71.1 | – | 20 | 2
CCOC(=O)c1n[nH]c(-c2cccc(Cl)c2)c1C#Cc1ccccc1 | 70 | – | 20 | 2
CCOC(=O)c1n[nH]c(-c2cccc(Cl)c2)c1C#CC1(O)CCCCC1 | 21.1 | – | – | –
Cc1nn(C)c(C)c1C#Cc1ccccc1 | – | Active | – | –
CCOC(=O)c1n[nH]c(-c2cccc(Cl)c2)c1C#CC(C)(C)O | 70 | – | 20 | 2
Cc1c(C#Cc2ccccc2)cnn1C | – | Active | – | –

Second part, the molecule after the results:

inhibition [1] [%] | inhibition [2] | inhibition [3] [%] | Ratio [4] | Structure (SMILES)
68.1 | – | – | – | CCOC(=O)c1n[nH]c(-c2cccc(Cl)c2)c1C#CCO
69.1 | – | – | – | CCOC(=O)c1nn(C)c(-c2cccc(Cl)c2)c1C#CCO
73.4 | Dose-dependent effect | 20 | 2 | CCOC(=O)c1nn(C)c(-c2cccc(Cl)c2)c1C#CCCCC#N
67.3 | – | – | – | CCOC(=O)c1nn(C)c(-c2cccc(Cl)c2)c1C#CC(C)(C)O
59.2 | – | – | – | CCOC(=O)c1nn(C)c(-c2cccc(Cl)c2)c1C#CCCO
